Measured values collected from several papers.
Compare with care: the assays were run in different laboratories.
Read-out: cell growth or viability

SMILES | cell line | assay | setting | IC50 [µM]
OCc1ccc(-c2nn(Cc3ccncc3)c3cccnc23)o1 | HuCCT-1 | ATP luminescence |  | > 46
CCCCn1cnc2ccc(-c3ccc(NC(=O)Nc4ccc(CC)cc4)nc3)cc2c1=O | HCC827 | CCK-8 | 72 h | > 10
CC(C)[C@@H]1NC(=O)[C@H](Cc2c[nH]cn2)NC1=O | ASPC1 | SRB |  | > 15
O=C1CS/C(=N\c2cc(C(F)(F)F)ccc2-c2nnc(N3C(=O)CS/C3=N\c3ccc(F)c(O)c3)s2)N1c1ccc(F)c(O)c1 | WI-38 | MTT |  | 20.3
CCCCn1cnc2ccc(-c3ccc(NC(=O)Nc4ccccc4)nc3)cc2c1=O | HCC827 | CCK-8 | 72 h | 0.98
NCc1ccc(-c2nn(Cc3ccccc3)c3ccccc23)o1 | HuCCT-1 | ATP luminescence |  | > 46
CNC(=O)c1ccccc1Nc1cc(Nc2ccc(N3CCOCC3)cc2OC)ncc1C(F)(F)F | ASPC1 | MTT | 48 h | 3.19
CCCCC(=O)Nc1ccc(-c2ccc3ncn(CCC)c(=O)c3c2)c(F)n1 | HCC827 | CCK-8 | 72 h | 0.82
COc1cccc(Cn2nc(-c3ccc(CO)o3)c3ccccc32)c1 | HuCCT-1 | ATP luminescence |  | > 46
Cc1ccc(C(=O)Nc2ccc(-c3ccc4ncn(Cc5ccccc5)c(=O)c4c3)cn2)cc1 | HCC827 | CCK-8 | 72 h | > 10
O=C1CS/C(=N\c2cc(C(F)(F)F)ccc2-c2nnc(N3C(=O)CS/C3=N\c3ccc(Cl)cc3)s2)N1c1ccc(Cl)cc1 | WI-38 | MTT |  | 49.2
O=C(Nc1ccc(-c2ccc3ncn(Cc4ccc5c(c4)OCO5)c(=O)c3c2)cn1)c1ccccc1 | HCC827 | CCK-8 | 72 h | 8.81
O=C1CS/C(=N\c2cc(C(F)(F)F)ccc2-c2nnc(N3C(=O)CS/C3=N\c3ccc(-c4ccccc4)cc3)s2)N1c1ccc(-c2ccccc2)cc1 | WI-38 | MTT |  | 94.7
COc1ccc(N=Nc2c(N)nn3c(-c4ccc(C)cc4)cc(-c4ccc(OCc5ccccc5)cc4)nc23)cc1 | WI-38 | MTT | 48 h | 47
COc1ccc(N=C2SCC(=O)N2c2nnc(-c3ccc(C(F)(F)F)cc3N=C3SCC(=O)N3c3ccc(OC)cc3)s2)cc1 | WI-38 | MTT |  | 69.5
CCCn1cnc2ccc(-c3ccc(NC(=O)CC4CC4)nc3)cc2c1=O | HCC827 | CCK-8 | 72 h | 0.91
NCc1ccc(-c2nn(Cc3ccncc3)c3ccccc23)o1 | HuCCT-1 | ATP luminescence |  | > 46
CN1CCC(NC2CCc3[nH]c4c(C(N)=O)ccc(-c5ccccc5Cl)c4c3C2)CC1 (stereo not shown) | HuCCT-1 |  | 96 h | 0.00122
CC1(P2(=O)CCCCC2)C=CCC=C1 | HaCaT | MTT | 72 h | > 100
